According to ChEMBL document CHEMBL4052644, “Synthesis of novel benzylidene analogues of betulinic acid as potent cytotoxic agents” (Eur J Med Chem, 2017):

Experiments:
[1] = system: A549; assay: Growth inhibition of human A549 cells after 18 hrs; format: functional, cell-based; conditions: A549, 18 h
Procedure, shortened: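 Sulforhodamine B (SRB) assay on A-549 human lung cancer cells. Compounds were first screened at 10 µM. Those active at 10 µM were retested at 1, 2.5 and 5 µM, and IC50 was calculated from these concentrations.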

[2] = system: HCT-116; assay: Induction of morphological changes in human HCT116 cells assessed as cell growth arrest after 24 hrs by phase contrast microscopic method; format: functional, cell-based
Procedure, shortened: (§1)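 HCT 116 cells were treated at 0.7, 1.4, 2.0 and 2.5 µM for 24 h, then examined under a phase contrast microscope for growth arrest and morphological change.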

[3] = system: HCT-116; assay: Growth inhibition of human HCT116 cells at 10 uM after 48 hrs by SRB assay relative to control; format: functional; conditions: HCT-116, 48 h, read-out: GI
Procedure, shortened: (§2)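 Primary SRB screen of every compound at a single concentration of 10 µM. Growth inhibition is expressed relative to control.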

[4] = system: MCF7; assay: Growth inhibition of human MCF7 cells at 10 uM after 48 hrs by SRB assay relative to control; format: functional; conditions: MCF7, 48 h, read-out: GI; procedure, shortened: as §2
[5] = Selectivity index, ratio of IC50 for human FR2 cells to IC50 for human MIAPaCa2 cells; format: functional
Procedure, shortened: (§3)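 Selectivity index is the IC50 in normal breast epithelial fR2 cells divided by the IC50 in each cancer line. All IC50 values come from the SRB assay.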

[6] = system: HCT-116; assay: Induction of morphological changes in human HCT116 cells assessed as change in cell morphology after 24 hrs by phase contrast microscopic method; format: functional, cell-based; procedure, shortened: as §1
[7] = Selectivity index, ratio of IC50 for human FR2 cells to IC50 for human A549 cells; format: functional; procedure, shortened: as §3
[8] = Selectivity index, ratio of IC50 for human FR2 cells to IC50 for human PC3 cells; format: functional; procedure, shortened: as §3
[9] = Selectivity index, ratio of IC50 for human FR2 cells to IC50 for human MCF7 cells; format: functional; procedure, shortened: as §3
[10] = system: PC-3; assay: Growth inhibition of human PC3 cells at 10 uM after 48 hrs by SRB assay relative to control; format: functional; conditions: PC-3, 48 h, read-out: GI; procedure, shortened: as §2
[11] = system: MIA PaCa-2; assay: Growth inhibition of human MIAPaCa2 at 10 uM after 48 hrs by SRB assay relative to control; format: functional; conditions: MIA PaCa-2, 48 h, read-out: GI; procedure, shortened: as §2
[12] = system: A549; assay: Growth inhibition of human A549 cells at 10 uM after 48 hrs by SRB assay relative to control; format: functional; conditions: A549, 48 h, read-out: GI; procedure, shortened: as §2
[13] = system: HCT-116; assay: Cytotoxicity against human HCT116 cells assessed as reduction in cell viability after 48 hrs by SRB assay; format: functional, cell-based; conditions: HCT-116, 48 h
Procedure, shortened: (§4)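 SRB assay. Compounds active at 10 µM in the primary screen were retested at 1, 2.5 and 5 µM, and IC50 was calculated from these concentrations. The normal breast epithelial line fR2 was tested alongside the cancer lines.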

[14] = system: MIA PaCa-2; assay: Cytotoxicity against human MIAPaCa2 cells assessed as reduction in cell viability after 48 hrs by SRB assay; format: functional, cell-based; conditions: MIA PaCa-2, 48 h; procedure, shortened: as §4
[15] = system: HCT-116; assay: Induction of mitochondrial membrane potential loss in human HCT116 cells after 24 hrs by rhodamine-123 dye based fluorescence microscopy; format: functional, cell-based
Procedure, shortened: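 HCT-116 cells were treated at 0.7, 1.4, 2.0 and 2.5 µM and stained with rhodamine-123. Loss of membrane potential was read as a decrease in fluorescence compared with untreated cells.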

[16] = system: A549; assay: Cytotoxicity against human A549 cells assessed as reduction in cell viability after 48 hrs by SRB assay; format: functional, cell-based; conditions: A549, 48 h; procedure, shortened: as §4
[17] = system: MCF7; assay: Cytotoxicity against human MCF7 cells assessed as reduction in cell viability after 48 hrs by SRB assay; format: functional, cell-based; conditions: MCF7, 48 h; procedure, shortened: as §4
[18] = system: PC-3; assay: Cytotoxicity against human PC3 cells assessed as reduction in cell viability after 48 hrs by SRB assay; format: functional, cell-based; conditions: PC-3, 48 h; procedure, shortened: as §4
[19] = system: HCT-116; assay: Antiproliferative activity against human HCT116 cells assessed as reduction in colony formation after 14 days by crystal violet staining based clonogenic assay; format: functional, cell-based
Procedure, shortened: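 HCT 116 cells were treated at 0.7, 1.4 and 2.8 µM. Colonies formed over 14 days of treatment and were compared with untreated control.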

[20] = Cytotoxicity against human FR2 cells assessed as reduction in cell viability after 48 hrs by SRB assay; format: cell-based; conditions: FR2, 48 h; procedure, shortened: as §4
[21] = Selectivity index, ratio of IC50 for human FR2 cells to IC50 for human HCT116 cells; format: functional; procedure, shortened: as §3
[22] = system: HCT-116; assay: Antimigratory activity in human HCT116 cells assessed as inhibition of wound closure after 24 hrs by wound healing assay; format: functional, cell-based
Procedure, shortened: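 HCT 116 monolayers were scratched, then treated at 1.4, 2.0 and 2.5 µM for 24 h. Wound area was measured at 0 and 24 h. Migration was derived from the recovered scratch area relative to 0 h and to the matching control.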

[23] = system: DLD-1; assay: Cytotoxicity against human DLD1 cells assessed as cell growth inhibition after 18 hrs; format: functional, cell-based; conditions: DLD-1, 18 h
[24] = system: SK-MEL-2; assay: Cytotoxicity against human SK-MEL-2 cells assessed as reduction in cell viability; format: functional, cell-based

| Compound | inhibition of growth at 10 µM [3] | inhibition of growth at 10 µM [4] | Ratio IC50 [5] | Ratio IC50 [7] | Ratio IC50 [8] | Ratio IC50 [9] | inhibition of growth at 10 µM [10] | inhibition of growth at 10 µM [11] | inhibition of growth at 10 µM [12] | IC50 [13] | IC50 [14] | IC50 [16] | IC50 [17] | IC50 [18] | IC50 [20] | Ratio IC50 [21] | also measured |
| --- | --- | --- | --- | --- | --- | --- | --- | --- | --- | --- | --- | --- | --- | --- | --- | --- | --- |
| C=C(C)[C@@H]1CC[C@]2(C(=O)OCC(N)(CO)CO)CC[C@]3(C)[C@H](CC[C@@H]4[C@@]5(C)CC[C@H](OC(C)=O)C(C)(C)[C@@H]5CC[C@]43C)[C@@H]12 |  |  |  |  |  |  |  |  |  |  |  |  |  |  |  |  | IC50 [1]: 2.5 µM |
| C=C(C)[C@@H]1CC[C@]2(C(=O)O)CC[C@]3(C)[C@H](CC[C@@H]4[C@@]5(C)C/C(=C\c6ccc([N+](=O)[O-])cc6)[C@H](O)C(C)(C)[C@@H]5CC[C@]43C)[C@@H]12 | 92% | 85% | 5.25 | 11.2 | 10.5 | 4.8 | 56% | 81% | 73% | 1.36 µM | 3.2 µM | 1.5 µM | 3.5 µM | 1.6 µM | 16.8 µM | 12.35 | Activity [2]: Dose-dependent effect; Activity [6]: Dose-dependent effect; Activity [15]: Dose-dependent effect; inhibition [19]: Dose-dependent effect; inhibition [22]: Dose-dependent effect |
| C=C(C)[C@@H]1CC[C@]2(C(=O)O)CC[C@]3(C)[C@H](CC[C@@H]4[C@@]5(C)C/C(=C\c6cccc7ccccc67)C(=O)C(C)(C)[C@@H]5CC[C@]43C)[C@@H]12 | 62% | 67% | 1.555 | 3.977 | 2.318 | 1.429 | 71% | 64% | 90% | 8.4 µM | 7.9 µM | 3.09 µM | 8.6 µM | 5.3 µM | 12.3 µM | 1.463 |  |
| C=C(C)[C@@H]1CC[C@]2(C(=O)O)CC[C@]3(C)[C@H](CC[C@@H]4[C@@]5(C)C/C(=C\c6ccc(OC)cc6)C(=O)C(C)(C)[C@@H]5CC[C@]43C)[C@@H]12 | 69% | 88% | 3.387 | 4.696 | 3.522 | 3.522 | 81% | 71% | 94% | 5.4 µM | 7.07 µM | 5.1 µM | 6.8 µM | 6.8 µM | 23.9 µM | 4.435 |  |
| C=C(C)[C@@H]1CC[C@]2(COC(C)=O)CC[C@]3(C)[C@H](CC[C@@H]4[C@@]5(C)CC[C@H](O[C@H]6O[C@H](CO)[C@@H](O)[C@H](O)[C@H]6O)C(C)(C)[C@@H]5CC[C@]43C)[C@@H]12 |  |  |  |  |  |  |  |  |  |  |  |  |  |  |  |  | IC50 [23]: 4.45 µM |
| C=C(C)[C@@H]1CC[C@]2(C(=O)O)CC[C@]3(C)[C@H](CC[C@@H]4[C@@]5(C)C/C(=C\c6ccc(Br)o6)C(=O)C(C)(C)[C@@H]5CC[C@]43C)[C@@H]12 | 87% | 92% | 2.619 | 4.69 | 2.389 | 2.432 | 79% | 75% | 91% | 2.9 µM | 5.2 µM | 2.9 µM | 5.6 µM | 5.7 µM | 13.6 µM | 4.696 |  |
| CC(C)[C@@H]1CC[C@]2(C(=O)O)CC[C@]3(C)[C@H](CC[C@@H]4[C@@]5(C)C=C(Cl)C(=O)C(C)(C)[C@@H]5CC[C@]43C)[C@@H]12 |  |  |  |  |  |  |  |  |  |  |  |  |  |  |  |  | IC50 [24]: 0.13 µM |
| C=C(C)[C@@H]1CC[C@]2(C(=O)O)CC[C@]3(C)[C@H](CC[C@@H]4[C@@]5(C)C/C(=C\c6cccnc6)C(=O)C(C)(C)[C@@H]5CC[C@]43C)[C@@H]12 | 96% | 97% | 20.4 | 32.25 | 15.15 | 38.46 | 67% | 97% | 94% | 1.97 µM | 4.9 µM | 3.1 µM | 2.6 µM | 6.6 µM | 100 µM | 50.76 |  |
| CC(C)[C@@H]1CC[C@]2(C(=O)O)CC[C@]3(C)[C@H](CC[C@@H]4[C@@]5(C)C=C(C#N)C(=O)C(C)(C)[C@@H]5CC[C@]43C)[C@@H]12 |  |  |  |  |  |  |  |  |  |  |  |  |  |  |  |  | IC50 [24]: 0.81 µM |
| C=C(C)[C@@H]1CC[C@]2(C(=O)O)CC[C@]3(C)[C@H](CC[C@@H]4[C@@]5(C)C/C(=C\c6ccc(OC)cc6)[C@H](O)C(C)(C)[C@@H]5CC[C@]43C)[C@@H]12 | 63% | 69% | 3.37 | 5.016 | 2.914 | 3.126 | 52% | 67% | 54% | 4.9 µM | 6.4 µM | 4.3 µM | 6.9 µM | 7.4 µM | 21.6 µM | 4.402 |  |
